APP transl inh: APP translation inhibition. hit rate 0.82% among 190,000. SH-SY5Y APP 5'UTR-luciferase reporter, luminescence. AID 1285. inhibition, % at 2 µM;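 active = inhibition above a set limit, derived from the sample mean plus 3 SD, cut at about 45% in these data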
MT stabilizer: microtubule stabilizers in HeLa cells; HeLa tubulin immunostaining HCS, 24 h; share of cells brighter than vehicle mean+2SD; % tubulin-high responders, % at 10 µM; hit rate 0.83% among 200,000; AID 2205;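 active = plate Z-score above 3 for both tubulin-high and condensed-nucleus cell shares, with cell loss under 80%, at 10 µM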;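 note: anti alpha tubulin signal scored within the nucleus-defined area of each cell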
L major viab: Leishmania major promastigote growth inhibition; Leishmania major promastigotes, resazurin fluorescence viability; inhibition, % at 10 µM; hit rate 9% among 200,000; in the data active = inhibition above about 50%;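 note: promastigotes grown with compound for 44 hours at 28 °C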
BaF3 tox: counter-screen for JAK2V617F inhibitors: parental Ba/F3 viability inhibitors; CellTiter-Glo ATP luminescence; inhibition, % at 5.6 µM; hit rate 1.1% among 220,000;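 active = inhibition above a per-campaign cutoff, the mean inhibition of all tested compounds plus 3 SD, cut at about 27% in these data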;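 note: 0% = DMSO wells and 100% = JAK Inhibitor I control wells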
bCat nuc transl: modulators of beta-catenin nuclear translocation; HeLa beta-catenin nuclear translocation, immunofluorescence imaging; nuclear translocation activity, % at 5 µM; hit rate 0.3% among 190,000;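 active = nuclear translocation activity above 50% at 5 µM, with a well cell count of 50 or more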;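 note: per-cell ratio of nuclear to cytoplasmic median beta-catenin stain intensity; plate controls were DMSO negative control for no effect and GSK-3 inhibitor IX positive control for full effect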
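Test system: human HeLa cells, endogenous beta-catenin. Times: 24 h compound exposure, 37°C. Measured by: beta-catenin immunofluorescence imaging with DAPI.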
Ba/F3 V617F tox: loss of viability in JAK2V617F-driven Ba/F3 cells; Ba/F3 EpoR-JAK2V617F viability, ATP luminescence; inhibition, % at 5.6 µM; hit rate 1.1% among 220,000; AID 1446;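 active = inhibition above the campaign mean plus 3 SD over all tested compounds, cut at about 24% in these data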;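 note: cytokine-independent growth of Ba/F3 cells driven by EpoR plus mutant JAK2; 0% = DMSO-treated cells and 100% = JAK inhibitor I control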
Active calls of the source: *; . = no result shown. A selection: hits, their analogues and other compounds. The true share with any hit is near 9.6%.

SMILES	APP transl inh	MT stabilizer	L major viab	BaF3 tox	bCat nuc transl	Ba/F3 V617F tox
CCOC(=O)c1c2c3c(c(Cl)ccc3[nH]c1=O)C(=O)c1ccccc1-2	-3	5	19	7	0	6
COc1ccc(C2CC(=O)C3=C(C2)Nc2ccccc2N(C(=O)CCC(=O)O)C3c2ccc(F)cc2)cc1 (centres undefined)	.	.	.	-1	-1	-4
CCOC(=O)c1[nH]c2ccc(OC)cc2c1NC(=S)N1CCN(C(=O)OCC)CC1	-13	3	10	6	0	2
CCOC(=O)N1CCC(N2CCCC(C(=O)c3ccccc3OC)C2)CC1 (centres undefined)	-7	2	80*	5	1	1
COc1ccc(Cl)cc1N(CC(=O)NC(C)(C)C)S(=O)(=O)c1ccc(C)c([N+](=O)[O-])c1	12	3	96*	5	-1	2
CC(C)c1ccc(NC(=O)NC2CCN(CC(=O)Nc3cccc4ccccc34)CC2)cc1	-4	2	58*	2	-6	-1
CC(NC(=S)Nc1cccc(C(F)(F)F)c1)C(C)(C)C (centres undefined)	-4	2	26	2	-4	0
Cc1cc(C)c(S(=O)(=O)N2CCN(CCN3C(=O)c4cccc5cccc(c45)C3=O)CC2)cc1[N+](=O)[O-]	-4	3	53*	6	0	5
COc1ccc([N+](=O)[O-])cc1N(CC(=O)NCC1CCCO1)S(C)(=O)=O (centres undefined)	-6	5	58*	5	-2	1
Cc1ccc(NC2c3ccccc3C(=O)N2CCN2CCOCC2)cc1 (centres undefined)	0	2	-4	5	.	-3
Oc1ccccc1CNc1ccc2c(c1)OCCO2	-23	2	2	0	1	3
Cc1ccc(-c2nnc(SCC(N)=O)n2C)cc1	2	2	0	7	1	1
COc1ccccc1-n1cnnc1SCC(=O)Nc1cccc(S(=O)(=O)N2CCCCC2)c1	-4	6	8	-1	1	-4
Cc1ccc(-c2ccc(/C=C/C(=O)c3ccccc3)o2)cc1	-3	3	89*	0	-1	-5
OCC1(CCCc2ccccc2)CCN(C2CCSCC2)CC1	-9	2	84*	-3	0	1
CCN(CC)c1ccc(C(=O)n2cnc3ccccc32)cc1	-24	22*	5	2	6	-3
CC1=CC(C)(C)Nc2ccc(OC(=O)C(Cc3ccccc3)N3C(=O)c4ccccc4C3=O)cc21 (centres undefined)	8	3	99*	6	-2	-1
COc1ccc2[nH]c(=O)c(CN(C(=O)c3ccccn3)c3ccccc3)cc2c1	-6	5	100*	3	.	2
COc1cccc(N/C=C/c2onc(C)c2[N+](=O)[O-])c1	-146	3	-3	1	-2	2
O=C(Cn1c(=O)oc2cc(S(=O)(=O)N3CCCC3)ccc21)N1CCCC1	4	7	-7	6	9	-1
Cc1cc(C)c(NC(=S)NC(NC(=O)c2ccccc2)C(Cl)(Cl)Cl)c(C)c1 (centres undefined)	-1	4	7	3	-1	-4
O=C(CN1CCCC1)Nc1ccc(Oc2ccc(NC(=O)CN3CCCC3)cc2)cc1	-2	3	79*	12	-1	5
COc1ccc(NS(=O)(=O)c2cc(N/C(=N\S(=O)(=O)c3ccccc3)c3ccc(F)cc3)ccc2Cl)cc1	7	12*	76*	61*	.	64*
O=C(O)C1C2C=CC3(CN(C/C=C/c4ccccc4)C(=O)C13)O2 (centres undefined)	-7	3	-1	-1	-4	-1
O=c1c2ccccc2nc(-c2ccccc2)n1CCN1CCOCC1	-9	2	-1	1	2	-2
SMILES	APP transl inh	MT stabilizer	L major viab	BaF3 tox	bCat nuc transl	Ba/F3 V617F tox
CC(CCN(C)C)OC(=O)c1ccc(C(C)c2ccccc2)o1 (centres undefined)	4	6	100*	5	0	-1
CS(=O)(=O)c1nc(-c2ccc(Br)cc2)n[nH]1	-15	3	-6	3	-2	2
CCOCCCNS(=O)(=O)c1ccc(NC(=O)c2ccc([N+](=O)[O-])cc2Cl)cc1	0	1	74*	1	.	0
Cc1ccc2[nH]c(=O)c(CN(CC3CCCO3)C(=O)c3ccncc3)cc2c1 (centres undefined)	2	3	70*	8	.	3
CNCCCC1Sc2ccccc2Oc2ccccc21 (centres undefined)	-18	5	100*	4	25	3
O=C(CN1CCCCCCC1)N/N=C/c1ccc(F)c(F)c1	-14	4	97*	4	.	3
Cc1cc(Cl)c(OCCCCN2CCOCC2)c(Br)c1	-12	3	98*	5	0	1
COc1ccc(/C=N/NC(=O)CNC(=O)c2cccs2)cc1	0	5	9	7	0	0
C=CCNC(=O)c1onc(CSc2ccc(Cl)cc2)c1C(=O)O	-9	3	-9	35*	-2	49*
O=C(O)c1cccc(-c2ccc(/C=N/NC(=O)c3cccnc3)o2)c1	-5	3	-3	28*	-2	0
COc1ccccc1N1CCN(C(CNS(C)(=O)=O)c2cccnc2)CC1 (centres undefined)	-3	1	17	5	-2	-1
CCOc1ccc(-n2c(SCC(=O)Nc3cc(OC)c([N+](=O)[O-])cc3C)nc3ccccc32)cc1	-16	1	98*	4	.	0
O=C(c1cccc(F)c1F)N1CCCC1	17	4	-6	5	3	-1
COc1ccc(C(=O)/C(=C\c2ccco2)N2C=CC=CC2=C(C#N)C#N)cc1	84*	12	40	100*	-1	99*
C=CCc1ccc(OCC(O)CN2CCCCC2C)c(OC)c1 (centres undefined)	7	2	93*	2	1	0
COc1cc(/C=N/Nc2nc3ccccc3[nH]2)ccc1O	-17	5	80*	5	2	-4
CCOC(=O)NC(NC(=S)Nc1ccc(OCC)cc1)C(Cl)(Cl)Cl (centres undefined)	3	2	-4	6	-6	-4
Nc1nc(-c2ccc(Cl)cc2)c(S(=O)(=O)c2ccccc2)s1	25	2	6	7	2	2
Cc1cc(Nc2ccc3c(c2)OCCO3)c2ccccc2n1	-10	2	95*	8	-5	3
N#CC1=C(N)C(C#N)(C#N)C(c2cccnc2)C2CC(c3ccccc3)CC=C12 (centres undefined)	13	4	55*	-1	4	-3
CN(C)c1nc(N/N=C\c2ccc(Cl)c([N+](=O)[O-])c2)nc(Nc2ccc(F)cc2)n1	-5	2	97*	3	.	0

Source: PubChem BioAssay (several laboratories)
